Data: ChEMBL document CHEMBL1142419, “Antimycobacterial activities of novel 2-(sub)-3-fluoro/nitro-5,12-dihydro-5-oxobenzothiazolo[3,2-a]quinoline-6-carboxylic acid” (Bioorg Med Chem, 2008)
Converted amounts (≈) assume the structure as drawn.

What was measured:
[1] = system: Mycobacterium tuberculosis; assay: Antimycobacterial activity against Mycobacterium tuberculosis H37Rv by agar dilution method; format: functional
Summary of the method: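 MIC by agar dilution on Middlebrook 7H11 agar supplemented with OADC, following an NCCLS-like procedure, run in duplicate. The MDR-TB clinical isolate was resistant to isoniazid, rifampicin, ethambutol and ofloxacin.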

[2] = system: Mycolicibacterium smegmatis; assay: Antimycobacterial activity against Mycobacterium smegmatis MC2 by agar dilution method; format: functional
Summary of the method: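 Agar dilution on Middlebrook 7H11 agar supplemented with OADC, following an NCCLS-like procedure; MIC determined in duplicate against M. smegmatis ATCC 14468 (MC²).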

[3] = Inhibition of Mycobacterium smegmatis DNA gyrase supercoiling activity; set-up: species or system Mycolicibacterium smegmatis
[4] = system: Vero; assay: Cytotoxicity against african green monkey Vero cells after 72 hrs by MTT assay; format: cell-based; settings: Chlorocebus sabaeus
Summary of the method: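 Vero mammalian cells were exposed to compounds for 72 h, with testing at 62.5 µg/ml. Viability was read as cellular conversion of MTT to formazan (non-radioactive cell proliferation kit), and IC50 was reported.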

[5] = system: Mus musculus; assay: Phototoxicity in Swiss albino mouse assessed as erythema incidence at 140 mg/kg, po after 4 hrs of irradiation; format: organism-based; set-up: dose 140 mg/kg, route oral; settings: in vivo
Summary of the method: (§1)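 Female Swiss albino mice (about 2 months, 20–25 g), fasted at least 18 h, received a single oral gavage of 140 mg/kg. Groups: six per group; lomefloxacin HCl 140 mg/kg; vehicle 0.5% aqueous sodium carboxymethylcellulose at 10 ml/kg. Mice were UV-irradiated for 4 h (about 18 J/cm²). Both ears were scored for erythema, edema and ear thickness (left/right averaged) pre-dose, at end of irradiation, and at about 24, 48, 72 and 96 h. Ear thickness change from baseline was tested by Student's t-tests.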

[6] = system: Mus musculus; assay: Phototoxicity in Swiss albino mouse assessed as ear thickness at 140 mg/kg, po after 4 hrs of irradiation; format: organism-based; set-up: dose 140 mg/kg, route oral; settings: in vivo; summary of the method: as §1
[7] = system: Mus musculus; assay: Phototoxicity in Swiss albino mouse assessed as ear thickness at 140 mg/kg, po after 72 hrs of irradiation; format: organism-based; set-up: dose 140 mg/kg, route oral; settings: in vivo; summary of the method: as §1
[8] = system: Mus musculus; assay: Phototoxicity in Swiss albino mouse assessed as ear thickness at 140 mg/kg, po after 96 hrs of irradiation; format: organism-based; set-up: dose 140 mg/kg, route oral; settings: in vivo; summary of the method: as §1
[9] = system: Mus musculus; assay: Phototoxicity in Swiss albino mouse assessed as ear thickness at 140 mg/kg, po after 48 hrs of irradiation; format: organism-based; set-up: dose 140 mg/kg, route oral; settings: in vivo; summary of the method: as §1
[10] = system: Mus musculus; assay: Phototoxicity in Swiss albino mouse assessed as erythema incidence at 140 mg/kg, po after 24 hrs of irradiation; format: organism-based; set-up: dose 140 mg/kg, route oral; settings: in vivo; summary of the method: as §1
[11] = system: Mus musculus; assay: Phototoxicity in Swiss albino mouse assessed as erythema incidence at 140 mg/kg, po after 96 hrs of irradiation; format: organism-based; set-up: dose 140 mg/kg, route oral; settings: in vivo; summary of the method: as §1
[12] = system: Mus musculus; assay: Phototoxicity in Swiss albino mouse assessed as ear thickness at 140 mg/kg, po after 24 hrs of irradiation; format: organism-based; set-up: dose 140 mg/kg, route oral; settings: in vivo; summary of the method: as §1
[13] = system: Mus musculus; assay: (§2) Phototoxicity in Swiss albino mouse assessed as erythema incidence at 140 mg/kg, po after 48 hrs of irradiation; format: organism-based; set-up: dose 140 mg/kg, route oral; settings: in vivo; summary of the method: as §1
[14] = system: Mus musculus; assay: as §2; format: organism-based; set-up: dose 140 mg/kg, route oral; settings: in vivo; summary of the method: as §1; remark: listed apart in the source

SMILES	MIC [1]	MIC [2]	IC50 [4]	also measured
O=C(O)c1c(=O)c2cc(F)c(N3CCC(n4c(=O)[nH]c5cc(Cl)ccc54)CC3)cc2n2c1sc1ccccc12	2.77 µM (≈ 1.56 µg/mL)	44.4 µM (≈ 25 µg/mL)		
O=C(O)c1c(=O)c2cc(F)c(N3CCC(N4CCCCC4)CC3)cc2n2c1sc1ccccc12	0.39 µM (≈ 0.187 µg/mL)	6.53 µM (≈ 3.13 µg/mL)	130 µM	IC50 [3]: > 50 µg/mL
O=C(O)c1c(=O)c2cc(F)c(N3CCC4(CC3)OCCO4)cc2n2c1sc1ccccc12	0.86 µM (≈ 0.391 µg/mL)	6.89 µM (≈ 3.13 µg/mL)	> 138 µM	Activity [5]: Non-toxic; Activity [6]: 0.3 mm; Activity [7]: 0.28 mm; Activity [8]: 0.3 mm; Activity [9]: 0.3 mm; Activity [10]: Non-toxic; Activity [11]: Non-toxic; Activity [12]: 0.31 mm; Activity [13]: Non-toxic; Activity [14]: Non-toxic
CC(C)(C)NC(=O)C1c2ccccc2CCN1c1cc2c(cc1F)c(=O)c(C(=O)O)c1sc3ccccc3n12 (stereo unspecified)	2.87 µM (≈ 1.56 µg/mL)	46 µM (≈ 25 µg/mL)	115 µM	
O=C(O)c1c(=O)c2cc(F)c(N3CCN(C(=O)C4COc5ccccc5O4)CC3)cc2n2c1sc1ccccc12 (stereo unspecified)	1.39 µM (≈ 0.778 µg/mL)	2.79 µM (≈ 1.56 µg/mL)	112 µM	IC50 [3]: > 50 µg/mL
CC(C)(C)OC(=O)NC1C2CN(c3cc4c(cc3F)c(=O)c(C(=O)O)c3sc5ccccc5n34)CC21 (stereo unspecified)	0.37 µM (≈ 0.189 µg/mL)	6.14 µM (≈ 3.13 µg/mL)	> 113 µM	IC50 [3]: 50 µg/mL (≈ 98.1 µM)
O=C(O)c1c(=O)c2cc([N+](=O)[O-])c(N3CCN(C(c4ccccc4)c4ccc(Cl)cc4)CC3)cc2n2c1sc1ccccc12 (stereo unspecified)	5.01 µM (≈ 3.13 µg/mL)	40 µM (≈ 25 µg/mL)	50 µM	
O=C(O)c1c(=O)c2cc([N+](=O)[O-])c(N3CCC(n4c(=O)[nH]c5cc(Cl)ccc54)CC3)cc2n2c1sc1ccccc12	5.31 µM (≈ 3.13 µg/mL)	84.8 µM (≈ 50 µg/mL)		
O=C(O)c1c(=O)c2cc([N+](=O)[O-])c(N3CCC4(CC3)OCCO4)cc2n2c1sc1ccccc12	1.62 µM (≈ 0.78 µg/mL)	104 µM (≈ 50 µg/mL)	130 µM	
CN1CCN(c2cc3c(cc2F)c(=O)c(C(=O)O)c2sc4ccccc4n23)CC1c1ccccc1 (stereo unspecified)	12.8 µM (≈ 6.25 µg/mL)	103 µM (≈ 50 µg/mL)		
CC(C)(C)OC(=O)NC1C2CN(c3cc4c(cc3[N+](=O)[O-])c(=O)c(C(=O)O)c3sc5ccccc5n34)CC21 (stereo unspecified)	2.91 µM (≈ 1.56 µg/mL)	93.2 µM (≈ 50 µg/mL)	58.2 µM	
O=C(O)c1c(=O)c2cc(F)c(N3CCN(Cc4ccc5c(c4)OCO5)CC3)cc2n2c1sc1ccccc12	1.47 µM (≈ 0.781 µg/mL)	5.89 µM (≈ 3.13 µg/mL)	> 118 µM	
CC1CN(c2cc3c(cc2[N+](=O)[O-])c(=O)c(C(=O)O)c2sc4ccccc4n23)CC(C)O1 (stereo unspecified)	6.9 µM (≈ 3.13 µg/mL)	110 µM (≈ 50 µg/mL)		
O=C(O)c1c(=O)c2cc(F)c(N3CCN(C(c4ccccc4)c4ccc(Cl)cc4)CC3)cc2n2c1sc1ccccc12 (stereo unspecified)	2.61 µM (≈ 1.56 µg/mL)	10.4 µM (≈ 6.25 µg/mL)	104 µM	
O=C(O)c1c(=O)c2cc([N+](=O)[O-])c(N3CCN(Cc4ccc5c(c4)OCO5)CC3)cc2n2c1sc1ccccc12	5.6 µM (≈ 3.13 µg/mL)	44.8 µM (≈ 25 µg/mL)	112 µM	
CC(C)(C)NC(=O)C1c2ccccc2CCN1c1cc2c(cc1[N+](=O)[O-])c(=O)c(C(=O)O)c1sc3ccccc3n12 (stereo unspecified)	2.73 µM (≈ 1.56 µg/mL)	43.8 µM (≈ 25 µg/mL)		
O=C(O)c1c(=O)c2cc([N+](=O)[O-])c(N3CCC(O)(c4ccc(Cl)cc4)CC3)cc2n2c1sc1ccccc12	2.84 µM (≈ 1.56 µg/mL)	90.9 µM (≈ 50 µg/mL)	114 µM	
O=C(O)c1c(=O)c2cc(F)c(N3CCSCC3)cc2n2c1sc1ccccc12	3.76 µM (≈ 1.56 µg/mL)	7.55 µM (≈ 3.13 µg/mL)		
